The target in assay [1] is T1, SLC19A1 (Homo sapiens, UniProt P41440).
T1 sequence (P41440 1-591): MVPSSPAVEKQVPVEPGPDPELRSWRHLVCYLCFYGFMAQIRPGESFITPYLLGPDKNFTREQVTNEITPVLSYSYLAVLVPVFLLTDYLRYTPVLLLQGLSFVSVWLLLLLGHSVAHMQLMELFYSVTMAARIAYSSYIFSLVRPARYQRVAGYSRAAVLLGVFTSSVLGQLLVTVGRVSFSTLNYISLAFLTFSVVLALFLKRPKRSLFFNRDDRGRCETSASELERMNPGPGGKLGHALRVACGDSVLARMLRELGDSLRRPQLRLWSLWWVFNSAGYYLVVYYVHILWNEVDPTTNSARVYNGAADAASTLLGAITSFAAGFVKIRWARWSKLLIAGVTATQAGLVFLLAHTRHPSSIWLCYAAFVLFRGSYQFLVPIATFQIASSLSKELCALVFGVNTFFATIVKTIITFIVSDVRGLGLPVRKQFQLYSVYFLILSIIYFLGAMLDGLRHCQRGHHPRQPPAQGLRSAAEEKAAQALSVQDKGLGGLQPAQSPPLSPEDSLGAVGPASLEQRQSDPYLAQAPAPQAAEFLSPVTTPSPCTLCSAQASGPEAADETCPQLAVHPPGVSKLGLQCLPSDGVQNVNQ
As to the kind of experiment: [32P] 2’3’-cGAMP uptake and competition uptake assay in THP-1 cells. Type of assay: cell-based. To be noted: for 2’3’-cGAMP uptake, time course with inhibitor in culture medium: 500 μM, various cell lines (THP-1, U937, K562); for IC50: IC50, competition of [32P] 2’3’-cGAMP uptake, THP-1 cells, varying concentrations of competing, unlabeled ligand, 1 nM [32P] 2’3’-cGAMP; for CDN uptake and/or stimulation: human cells; for CDN uptake: human cell lines and primary cells ex vivo; for [32P] 2’3’-cGAMP uptake in presence of unlabeled nucleotide: 200 μM competing.

The target in assay [2] is T1, SLC19A1. As to the kind of experiment: [32P] 2’3’-cGAMP uptake assay in human PBMCs. Type of assay: cell-based.
The subject of another assay is THP-1 cells. Type of assay: cell-based, human. To be noted: hIFN-β 100 ng/ml, sulfasalazine at high concentrations.
Assay [3] has as its target T1, SLC19A1. The experiment in a line: [3H]-methotrexate uptake assay in THP-1 cells. Type of assay: cell-based. To be noted: SLC19A1-depleted THP-1 cells, 1h. A digest of the protocol:
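Cells washed and resuspended at 4x10^6/ml in MHS buffer (20 mM HEPES, 235 mM sucrose, pH 7.4 with MgO). Exposed to 12.3 nM [3H]-methotrexate at 37°C and 5% CO2 for 1 h. Radioactivity was counted by liquid scintillation for 3 min per sample, and counts per minute were normalized to total protein.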

In a further assay the test system is murine splenocytes. The experiment in a line: [32P] 2’3’-cGAMP uptake assay in primary murine splenocytes. Type of assay: cell-based, mouse. To be noted: 500 μM competing, unlabeled.
Assay [4] has as its target T1, SLC19A1. As to the kind of experiment: [32P] 2’3’-cGAMP uptake assay in K562 cells. Type of assay: cell-based. To be noted: 5 μM, one hour.
For the next assay, the system named is STING. The experiment in a line: STING pathway activation. Type of assay: cell-based, human. The note with it: THP-1 pre-treated with 5 μM. The procedure, abridged:
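Stimulated 4 h with 100 µM 2'3'-cGAMP, with or without digitonin (5 µg/mL). Read-outs were IFNB1 mRNA by RT-qPCR and STING dimerization/phosphorylation by semi-native PAGE immunoblot. Means of n=2 technical replicates.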

Setting [5] is: 500 μM excess, unlabeled, three hours, six healthy donors.

This note sets out measurements from paper PMC6785039 (Nature, 2019).

Several values for one entry are separate records, joined by “and”; a condition that tells them apart may be missing. Equal values may be shown once.

As for `Nc1nc(=O)c2nc(CNc3ccc(C(=O)N[C@@H](CCC(=O)O)C(=O)O)cc3)cnc2[nH]1` [folic acid], at SLC19A1 [1], the “2’3’-cGAMP uptake, time course with inhibitor in culture medium” value is “Sustained inhibition”; the concentration for half-maximal inhibition (IC50) (usually the point on the concentration scale where inhibition reaches its midpoint) was 4800 nM and 4790 nM; the “CDN uptake and/or stimulation” value was “almost completely blocked”.

For the compound `O=C(O)c1cc(/N=N/c2ccc(S(=O)(=O)Nc3ccccn3)cc2)ccc1O` [sulfasalazine], the “[32P] 2’3’-cGAMP uptake in PBMCs” value on SLC19A1 [2] (setting [5]) is “strongly inhibited”. Besides, in the assay on THP-1 cells, the “effect on reporter responses to hIFN-β” value is reported as “blocked”. Besides, at SLC19A1 [1], the “2’3’-cGAMP uptake, time course with inhibitor in culture medium” value is on record as “Sustained inhibition”; the IC50 was 2100 nM and 2060 nM; the CDN uptake entry was “inhibited”; the “CDN uptake and/or stimulation” value was “almost completely blocked”.

On to `Nc1nc2c(ncn2[C@@H]2O[C@H](COP(=O)(O)O)[C@@H](O)[C@H]2O)c(=O)[nH]1` [GMP], for which, at SLC19A1 [1] (THP-1, one hour), the “[32P] 2’3’-cGAMP uptake in presence of unlabeled nucleotide” value is recorded as “slightly inhibited”.

Take `CN1c2c(nc(N)[nH]c2=O)NCC1CNc1ccc(C(=O)N[C@@H](CCC(=O)O)C(=O)O)cc1` (stereo partly shown) [5-me-THF, 5-methyl-tetrahydrofolic acid]: the “[32P] 2’3’-cGAMP uptake in PBMCs” value on SLC19A1 [2] (setting [5]) is recorded as “strongly inhibited”. For the same compound, the “effect on reporter responses to hIFN-β” value in the assay with THP-1 cells is listed as “did not inhibit”. Further, at SLC19A1 [1], the “2’3’-cGAMP uptake, time course with inhibitor in culture medium” value was “Sustained inhibition” and the IC50 stood at 4.1 nM. Besides, at SLC19A1 [1] (THP-1, compared to the other (anti-) folates), the “completeness of inhibition of [32P] 2’3’-cGAMP uptake” value was “did not observe complete inhibition”. For the same compound, on SLC19A1 [1] (THP-1, preloaded 30 min, washed, [32P] 2’3’-cGAMP for one hour), the “trans-stimulation of 2’3’-cGAMP influx by preloading the cells” value was “augmented”.

As to `CN(Cc1cnc2nc(N)nc(N)c2n1)c1ccc(C(=O)N[C@@H](CCC(=O)O)C(=O)O)cc1` [methotrexate], the “uptake of methotrexate in SLC19A1-depleted cells” value on SLC19A1 [3] is reported as “nearly abolished”. For the same compound, at SLC19A1 [2] (setting [5]), the “[32P] 2’3’-cGAMP uptake in PBMCs” value is “strongly inhibited”. Further, in the assay on THP-1 cells, the “effect on reporter responses to hIFN-β” value is given as “did not inhibit”. The “2’3’-cGAMP uptake by murine splenocytes” value in the assay on murine splenocytes is listed as “did not inhibit”. Also, on SLC19A1 [1], the “2’3’-cGAMP uptake, time course with inhibitor in culture medium” value is reported as “Sustained inhibition”; the CDN uptake entry is “inhibited”; the “CDN uptake and/or stimulation” value is on record as “almost completely blocked”.

As for `Nc1ncnc2c1ncn2[C@@H]1O[C@H](COP(=O)(O)O)[C@@H](O)[C@H]1O` [AMP], at SLC19A1 [1] (THP-1, one hour), the “[32P] 2’3’-cGAMP uptake in presence of unlabeled nucleotide” value is on record as “slightly inhibited”.

For the compound “N-hydroxysuccinimide (NHS)-methotrexate [NHS-methotrexate]”, the “2’3’-cGAMP influx in treated cells” value at SLC19A1 [4] is “much reduced”; on SLC19A1 [1] (THP-1, 5 μM, one hour), “much reduced”. At SLC19A1 [2] (5 μM pre-treatment, one hour, four healthy donors), the “[32P] 2’3’-cGAMP uptake in PBMCs” value is recorded as “strongly inhibited”. The “STING activation by 2’3’-cGAMP” value in the assay with STING is “blocks STING activation”.
